Series [1] in a line: Inhibition of HCV genotype 1b J4 N-terminal His-tagged NS5Bdelta21 polymerase expressed in Escherichia coli C41(DE3) assessed as amount of double-stranded RNA synthesis. Further details: species or system Hepatitis C virus isolate HC-J4.
In series [2] the test system is Hepatitis C virus isolate HC-J4. Nature of the series: Inhibition of HCV genotype 1b J4 N-terminal His-tagged NS5Bdelta21 polymerase expressed in Escherichia coli C41(DE3) assessed as amount of double-stranded RNA synthesis at 20 uM.
A further series has as its system Hepatitis C virus. Nature of the series: Antiviral activity against HCV JFH-1 assessed as inhibition of viral replication by cell based assay. Type of series: functional, organism-based, Hepacivirus hominis.
Series [3] deals with Hepatitis C virus isolate HC-J4. Description: Ratio of IC50 for HCV genotype 1b J4 NS5Bdelta21 polymerase P495L mutant to IC50 for HCV genotype 1b J4 wild type N-terminal His-tagged NS5Bdelta21 polymerase. In short, it runs like this:
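IC50 measured in cell-free poly U/ATP double-stranded RNA synthesis assay for purified His-tagged NS5BΔ21 P495L mutant and wild type, both prepared identically by Ni-NTA purification. Mutant IC50 divided by wild-type IC50 and reported as fold difference. A Thumb Pocket I benzimidazole inhibitor served as control.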

A further series deals with Huh-7. Description: Cytotoxicity against human HuH7 cells up to 512 uM after 72 hrs by MTT assay. It is filed as cell-based. To be noted: huh-7, 72 h. The method in brief:
(§1)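 Cells trypsinized in exponential growth and plated at 2000 (HuH7) or 1000 (HEK293) per well. Allowed to attach 96 h at 37°C, 5% CO2. Drug diluted in medium with 1% DMSO final, then 72 h at 37°C, 5% CO2. Viability read by MTT colorimetric assay.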
On the technique in general: Formazan colour is commonly taken as a measure of viable cells.

In a further series the test system is HEK293. Description: Cytotoxicity against human HEK293 cells up to 512 uM after 72 hrs by MTT assay. Type of series: cell-based. The note with it: hek293, 72 h. In short, it runs like this: as §1
Series [4] has as its system RNA-directed RNA polymerase (Hepacivirus hominis), O39930 [H95Q]. Description: Inhibition of HCV genotype 1b J4 NS5Bdelta21 polymerase H95Q mutant expressed in Escherichia coli C41(DE3) assessed as amount of double-stranded RNA synthesis. The note with it: Hepatitis C virus isolate HC-J4. In short, it runs like this:
(§2)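 N-terminal His6-tagged NS5BΔ21 (C-terminal 21 residues removed) point mutants, made by site-directed mutagenesis, sequence-verified and purified like wild type: Ni-NTA affinity, imidazole elution, dialysis into Tris pH 7.5/sodium acetate/DTT/EDTA/10% glycerol. Cell-free assay quantifies double-stranded RNA synthesized on poly U homopolymeric template with ATP. IC50 determined per mutant.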

The subject of series [5] is RNA-directed RNA polymerase (Hepacivirus hominis), O39930 [C316Y]. Description: Inhibition of HCV genotype 1b J4 NS5Bdelta21 polymerase C316Y mutant expressed in Escherichia coli C41(DE3) assessed as amount of double-stranded RNA synthesis. To be noted: Hepatitis C virus isolate HC-J4. In short, it runs like this: as §2
In series [6] the test system is RNA-directed RNA polymerase (Hepacivirus hominis), O39930 [M423T]. Nature of the series: Inhibition of HCV genotype 1b J4 NS5Bdelta21 polymerase M423T mutant expressed in Escherichia coli C41(DE3) assessed as amount of double-stranded RNA synthesis. To be noted: Hepatitis C virus isolate HC-J4. In short, it runs like this: as §2

The source made the active and inactive calls. No cut-off for these calls is given here.

Usually IC50 stands for the point on the concentration scale where inhibition reaches its midpoint. In general, inhibition refers to the relative decrease from the control value, in per cent.

Sequence of RNA-directed RNA polymerase (Hepacivirus hominis), O39930 [M423T] (O39930 entry or part of it M423T): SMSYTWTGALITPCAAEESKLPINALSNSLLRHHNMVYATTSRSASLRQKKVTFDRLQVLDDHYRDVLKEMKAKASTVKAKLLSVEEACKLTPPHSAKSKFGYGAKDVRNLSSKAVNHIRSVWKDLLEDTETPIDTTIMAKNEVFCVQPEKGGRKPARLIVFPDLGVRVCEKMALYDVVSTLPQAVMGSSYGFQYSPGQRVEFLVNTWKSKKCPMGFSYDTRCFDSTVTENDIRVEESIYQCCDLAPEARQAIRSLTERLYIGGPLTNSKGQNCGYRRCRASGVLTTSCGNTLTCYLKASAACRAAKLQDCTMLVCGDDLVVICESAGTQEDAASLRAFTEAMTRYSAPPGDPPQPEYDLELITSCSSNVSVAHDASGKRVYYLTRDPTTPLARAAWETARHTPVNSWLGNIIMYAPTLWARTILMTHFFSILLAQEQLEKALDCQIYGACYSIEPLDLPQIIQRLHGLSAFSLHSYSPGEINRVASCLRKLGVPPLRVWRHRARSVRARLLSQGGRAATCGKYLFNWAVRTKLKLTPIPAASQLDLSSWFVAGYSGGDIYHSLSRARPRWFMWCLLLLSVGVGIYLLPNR
Sequence of RNA-directed RNA polymerase (Hepacivirus hominis), O39930 [H95Q] (O39930 entry or part of it H95Q): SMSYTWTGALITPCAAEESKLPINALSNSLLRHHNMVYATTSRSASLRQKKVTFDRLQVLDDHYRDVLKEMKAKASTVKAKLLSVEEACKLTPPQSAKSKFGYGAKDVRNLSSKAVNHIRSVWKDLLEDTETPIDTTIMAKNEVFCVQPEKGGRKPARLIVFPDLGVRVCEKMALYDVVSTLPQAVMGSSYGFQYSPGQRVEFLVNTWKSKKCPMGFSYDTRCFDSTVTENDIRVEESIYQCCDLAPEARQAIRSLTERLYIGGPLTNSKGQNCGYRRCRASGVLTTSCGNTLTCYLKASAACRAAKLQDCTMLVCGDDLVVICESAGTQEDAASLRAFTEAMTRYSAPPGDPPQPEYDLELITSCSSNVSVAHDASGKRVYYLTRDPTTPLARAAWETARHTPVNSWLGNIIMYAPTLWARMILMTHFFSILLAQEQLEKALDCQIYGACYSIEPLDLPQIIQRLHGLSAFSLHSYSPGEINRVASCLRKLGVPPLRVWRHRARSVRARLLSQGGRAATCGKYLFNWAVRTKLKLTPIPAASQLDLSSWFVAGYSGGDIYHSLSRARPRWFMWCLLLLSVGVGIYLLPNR
Sequence of RNA-directed RNA polymerase (Hepacivirus hominis), O39930 [C316Y] (O39930 entry or part of it C316Y): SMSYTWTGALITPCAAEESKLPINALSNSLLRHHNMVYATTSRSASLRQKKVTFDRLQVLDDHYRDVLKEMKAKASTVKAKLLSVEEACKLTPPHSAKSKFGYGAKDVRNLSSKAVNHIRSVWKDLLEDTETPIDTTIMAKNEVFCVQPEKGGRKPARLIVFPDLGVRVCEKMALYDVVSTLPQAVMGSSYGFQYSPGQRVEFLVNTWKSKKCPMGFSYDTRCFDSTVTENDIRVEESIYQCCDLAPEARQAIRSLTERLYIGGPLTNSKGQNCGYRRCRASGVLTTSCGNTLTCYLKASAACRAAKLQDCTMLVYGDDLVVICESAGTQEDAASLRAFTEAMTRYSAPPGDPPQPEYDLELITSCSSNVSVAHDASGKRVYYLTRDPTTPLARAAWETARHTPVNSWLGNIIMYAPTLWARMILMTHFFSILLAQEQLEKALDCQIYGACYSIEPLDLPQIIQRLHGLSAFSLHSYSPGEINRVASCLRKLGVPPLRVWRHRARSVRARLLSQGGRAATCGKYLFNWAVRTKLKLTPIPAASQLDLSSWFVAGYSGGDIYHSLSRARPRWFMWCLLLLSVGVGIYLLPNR

With `O=C1/C(=C/c2ccc(O)cc2)Oc2cccc(O)c21`, the IC50 in series [1] turned out to be 5.9 µM; with Hepatitis C virus it was 18 µM. Also, the inhibition in series [2] worked out at 60%. Also, the Ratio IC50 in series [3] was found to be 6. For the same molecule, the Activity result in the series on Huh-7 and in the series on HEK293 was “Non-toxic” throughout. Further, the inhibition result in [4], in series [5] and in [6] was “Active” throughout.

Values taken from ChEMBL document CHEMBL1811757, “Discovery of naturally occurring aurones that are potent allosteric inhibitors of hepatitis C virus RNA-dependent RNA polymerase” (J Med Chem, 2011).
